Reference: ChEMBL document CHEMBL5046229 (Eur J Med Chem, 2022)
The source made the active and inactive calls. No cut-off for these calls is given here.

Legend:
[1] = Drug metabolism in JAK2V6175 transgenic myelofibrosis C57BL/6 mouse spleen at 325 mg/kg, po assessed as metabolite formation measured after 4 hrs by LC-MS/MS analysis; format: ADME, organism-based; settings: in vivo
Method in brief: (§1)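 Mice received a single oral dose of 325 mg/kg (n=4 per compound). Blood, spleen and bone marrow taken about 4 h later and homogenized. Extracts centrifuged at 10,000 × g and separated by reverse-phase C18 UPLC (0.1% formic acid water/acetonitrile gradient). Parent and metabolites quantified by MRM LC-MS/MS against internal-standard calibration (0.02–160 ng/mL, r² ≥ 0.99). Synthesized metabolite standards used for confirmation. Levels given as ng/g, mean ± SEM.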

[2] = molecular target: Dual specificity mitogen-activated protein kinase kinase 1 (Homo sapiens, UniProt Q02750); assay: Inhibition of human MEK-1 by Lanthascreen TR-FRET assay
Sequence of Dual specificity mitogen-activated protein kinase kinase 1 (Q02750 whole entry): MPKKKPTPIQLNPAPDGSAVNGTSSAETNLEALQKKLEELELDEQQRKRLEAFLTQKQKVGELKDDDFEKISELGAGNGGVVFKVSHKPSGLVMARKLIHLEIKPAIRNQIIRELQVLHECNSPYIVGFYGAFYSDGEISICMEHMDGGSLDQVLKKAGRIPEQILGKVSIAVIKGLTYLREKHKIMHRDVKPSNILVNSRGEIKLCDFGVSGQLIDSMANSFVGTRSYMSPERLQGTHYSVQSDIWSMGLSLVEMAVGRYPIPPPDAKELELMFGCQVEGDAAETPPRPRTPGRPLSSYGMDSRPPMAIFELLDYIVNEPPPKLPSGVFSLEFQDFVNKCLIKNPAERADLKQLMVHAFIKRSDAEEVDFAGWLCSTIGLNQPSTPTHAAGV

[3] = test system: A-375; assay: Inhibition of ERK phosphorylation in human A-375 cells assessed as change in phosphorylated ERK level at 10 uM for 30 minutes in presence of PDGF by western blot analysis relative to control; format: cell-based; design: scale not given: the % may be the effect or the level left
Method in brief: (§2)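 A375 and D54 cells grown in DMEM with 10% FBS; SET-2 in RPMI with 20% FBS. Cells treated 30 min at 10 μM; A375 and D54 also received PDGF 50 ng/ml, which was omitted for SET-2. Cells lysed in RIPA with protease and phosphatase inhibitors, then SDS-PAGE/western blot for pAKT S473, pERK1/2 T202/Y204, total AKT and total ERK. Densitometry of phospho signal normalized to total protein, expressed as % of control. 3 independent experiments, mean ± SEM.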

[4] = molecular target: Phosphatidylinositol 4,5-bisphosphate 3-kinase catalytic subunit alpha isoform (Homo sapiens, UniProt P42336); assay: Inhibition of human PI3Kalpha by TR-FRET based Adapta assay
Sequence of Phosphatidylinositol 4,5-bisphosphate 3-kinase catalytic subunit alpha isoform (P42336 whole entry, canonical isoform): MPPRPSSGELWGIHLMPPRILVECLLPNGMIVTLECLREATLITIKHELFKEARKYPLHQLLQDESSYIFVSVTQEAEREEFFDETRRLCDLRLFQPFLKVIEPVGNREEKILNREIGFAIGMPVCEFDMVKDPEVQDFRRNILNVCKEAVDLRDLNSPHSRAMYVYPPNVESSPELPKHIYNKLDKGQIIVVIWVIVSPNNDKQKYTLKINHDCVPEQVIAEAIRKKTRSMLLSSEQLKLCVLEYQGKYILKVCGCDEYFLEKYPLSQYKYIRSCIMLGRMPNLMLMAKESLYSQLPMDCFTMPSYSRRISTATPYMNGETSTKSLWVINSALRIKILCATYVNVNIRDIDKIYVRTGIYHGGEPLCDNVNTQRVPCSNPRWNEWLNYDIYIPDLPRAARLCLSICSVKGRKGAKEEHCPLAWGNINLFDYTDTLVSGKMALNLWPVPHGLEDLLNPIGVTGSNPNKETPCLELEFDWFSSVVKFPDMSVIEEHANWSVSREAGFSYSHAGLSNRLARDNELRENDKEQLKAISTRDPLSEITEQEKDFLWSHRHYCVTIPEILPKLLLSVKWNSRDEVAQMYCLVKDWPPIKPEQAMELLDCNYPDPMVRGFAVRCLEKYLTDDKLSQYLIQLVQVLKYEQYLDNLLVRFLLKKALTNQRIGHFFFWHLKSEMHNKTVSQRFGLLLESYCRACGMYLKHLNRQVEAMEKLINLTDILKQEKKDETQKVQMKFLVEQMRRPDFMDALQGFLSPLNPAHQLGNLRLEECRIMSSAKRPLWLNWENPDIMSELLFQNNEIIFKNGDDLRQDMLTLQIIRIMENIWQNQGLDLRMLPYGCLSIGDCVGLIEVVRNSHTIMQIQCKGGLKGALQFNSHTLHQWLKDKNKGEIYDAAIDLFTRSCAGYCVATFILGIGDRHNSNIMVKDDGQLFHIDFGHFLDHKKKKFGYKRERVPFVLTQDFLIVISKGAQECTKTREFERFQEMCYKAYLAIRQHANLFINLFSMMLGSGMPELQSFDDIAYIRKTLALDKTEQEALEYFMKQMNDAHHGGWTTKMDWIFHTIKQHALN

[5] = molecular target: Phosphatidylinositol 4,5-bisphosphate 3-kinase catalytic subunit gamma isoform (Homo sapiens, UniProt P48736); assay: Inhibition of human PI3Kgamma by TR-FRET based Adapta assay
Sequence of Phosphatidylinositol 4,5-bisphosphate 3-kinase catalytic subunit gamma isoform (P48736 whole entry, canonical isoform): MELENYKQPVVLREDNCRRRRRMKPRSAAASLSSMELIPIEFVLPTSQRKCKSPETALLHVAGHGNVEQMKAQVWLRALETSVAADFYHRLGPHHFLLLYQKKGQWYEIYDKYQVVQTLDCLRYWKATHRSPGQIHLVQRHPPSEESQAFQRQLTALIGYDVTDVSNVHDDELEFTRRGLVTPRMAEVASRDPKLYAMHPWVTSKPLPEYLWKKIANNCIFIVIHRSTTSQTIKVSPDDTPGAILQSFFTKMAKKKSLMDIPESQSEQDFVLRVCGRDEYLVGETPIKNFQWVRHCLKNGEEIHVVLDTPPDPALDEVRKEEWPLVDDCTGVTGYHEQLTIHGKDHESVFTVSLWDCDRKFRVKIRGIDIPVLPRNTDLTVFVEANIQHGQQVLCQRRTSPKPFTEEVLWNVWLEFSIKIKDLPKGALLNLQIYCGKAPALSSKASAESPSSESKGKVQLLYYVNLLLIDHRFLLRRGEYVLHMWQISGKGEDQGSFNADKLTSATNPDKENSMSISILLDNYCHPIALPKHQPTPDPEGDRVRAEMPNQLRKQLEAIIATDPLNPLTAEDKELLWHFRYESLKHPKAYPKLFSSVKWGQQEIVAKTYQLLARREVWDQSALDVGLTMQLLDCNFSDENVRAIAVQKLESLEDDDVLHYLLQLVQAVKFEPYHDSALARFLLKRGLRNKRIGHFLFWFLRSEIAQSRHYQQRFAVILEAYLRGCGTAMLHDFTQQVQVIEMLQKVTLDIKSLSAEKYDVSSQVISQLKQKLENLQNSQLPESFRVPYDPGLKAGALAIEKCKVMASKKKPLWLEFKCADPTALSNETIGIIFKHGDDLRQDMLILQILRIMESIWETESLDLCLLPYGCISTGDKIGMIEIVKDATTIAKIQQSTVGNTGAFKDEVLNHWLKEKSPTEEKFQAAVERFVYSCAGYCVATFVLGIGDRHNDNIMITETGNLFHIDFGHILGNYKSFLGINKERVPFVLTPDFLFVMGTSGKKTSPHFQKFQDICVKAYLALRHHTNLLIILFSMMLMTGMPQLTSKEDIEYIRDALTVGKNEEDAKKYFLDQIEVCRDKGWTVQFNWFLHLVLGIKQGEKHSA

[6] = molecular target: Phosphatidylinositol 4,5-bisphosphate 3-kinase catalytic subunit beta isoform (Homo sapiens, UniProt P42338); assay: Inhibition of human PI3Kbeta by TR-FRET based Adapta assay
Sequence of Phosphatidylinositol 4,5-bisphosphate 3-kinase catalytic subunit beta isoform (P42338 whole entry, canonical isoform): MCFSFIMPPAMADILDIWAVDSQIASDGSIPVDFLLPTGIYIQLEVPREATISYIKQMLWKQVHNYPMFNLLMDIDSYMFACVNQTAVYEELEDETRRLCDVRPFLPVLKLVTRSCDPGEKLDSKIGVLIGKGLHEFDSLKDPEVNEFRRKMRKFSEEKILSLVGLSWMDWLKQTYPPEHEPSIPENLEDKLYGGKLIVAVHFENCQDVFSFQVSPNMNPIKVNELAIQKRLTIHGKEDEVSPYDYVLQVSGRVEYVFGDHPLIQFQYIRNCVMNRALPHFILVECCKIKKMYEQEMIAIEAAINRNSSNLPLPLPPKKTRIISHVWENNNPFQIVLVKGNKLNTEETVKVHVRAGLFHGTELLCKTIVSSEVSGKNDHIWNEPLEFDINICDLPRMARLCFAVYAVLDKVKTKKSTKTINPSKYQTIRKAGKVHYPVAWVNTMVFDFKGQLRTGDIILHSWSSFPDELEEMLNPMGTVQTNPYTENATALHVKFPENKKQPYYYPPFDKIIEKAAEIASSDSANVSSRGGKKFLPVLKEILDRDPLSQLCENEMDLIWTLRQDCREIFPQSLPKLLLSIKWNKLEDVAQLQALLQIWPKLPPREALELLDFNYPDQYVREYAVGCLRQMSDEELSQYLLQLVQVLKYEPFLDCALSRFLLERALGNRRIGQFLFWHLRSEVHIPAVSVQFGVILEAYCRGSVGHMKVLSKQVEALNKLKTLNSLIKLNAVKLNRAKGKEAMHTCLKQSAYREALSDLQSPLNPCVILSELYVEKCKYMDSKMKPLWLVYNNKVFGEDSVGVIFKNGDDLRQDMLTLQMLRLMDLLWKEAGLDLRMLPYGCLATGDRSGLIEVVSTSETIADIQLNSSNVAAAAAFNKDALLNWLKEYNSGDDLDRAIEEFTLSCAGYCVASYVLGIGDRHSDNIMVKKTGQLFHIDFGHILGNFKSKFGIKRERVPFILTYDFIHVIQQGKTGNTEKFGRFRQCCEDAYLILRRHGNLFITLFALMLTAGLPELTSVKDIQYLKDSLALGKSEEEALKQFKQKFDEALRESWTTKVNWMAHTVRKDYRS

[7] = test system: D54 cell line; assay: Inhibition of AKT phosphorylation in human D-54 cells assessed as change in phosphorylated Akt level at 10 uM for 30 minutes in presence of PDGF by western blot analysis relative to control; format: cell-based; design: scale not given: the % may be the effect or the level left; method in brief: as §2
[8] = test system: Spleen; assay: Effect of MAPK signalling pathway in JAK2V6175 transgenic myelofibrosis C57BL/6 mouse spleen assessed as reduction in […] phosphorylation at 325 mg/kg, po administered daily for 5 days by flow cytometry analysis; format: functional, organism-based; settings: time 5.0 day
Method in brief: (§3)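 JAK2V617F bone-marrow-transplant MF mice were dosed 325 mg/kg orally daily for 5 days, then sacrificed. Isolated cells stained intracellularly with APC-conjugated anti-pAKT (S473) or anti-pERK1/2 (T202/Y204). Mean fluorescence intensity measured by flow cytometry. Vehicle n=6, treated n=4; mean ± s.e.m., Welch's t-test.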

[9] = molecular target: T1, Phosphatidylinositol 4,5-bisphosphate 3-kinase catalytic subunit delta isoform (Homo sapiens, UniProt O00329); assay: Inhibition of human PI3Kdelta by TR-FRET based Adapta assay
T1 sequence (O00329 whole entry): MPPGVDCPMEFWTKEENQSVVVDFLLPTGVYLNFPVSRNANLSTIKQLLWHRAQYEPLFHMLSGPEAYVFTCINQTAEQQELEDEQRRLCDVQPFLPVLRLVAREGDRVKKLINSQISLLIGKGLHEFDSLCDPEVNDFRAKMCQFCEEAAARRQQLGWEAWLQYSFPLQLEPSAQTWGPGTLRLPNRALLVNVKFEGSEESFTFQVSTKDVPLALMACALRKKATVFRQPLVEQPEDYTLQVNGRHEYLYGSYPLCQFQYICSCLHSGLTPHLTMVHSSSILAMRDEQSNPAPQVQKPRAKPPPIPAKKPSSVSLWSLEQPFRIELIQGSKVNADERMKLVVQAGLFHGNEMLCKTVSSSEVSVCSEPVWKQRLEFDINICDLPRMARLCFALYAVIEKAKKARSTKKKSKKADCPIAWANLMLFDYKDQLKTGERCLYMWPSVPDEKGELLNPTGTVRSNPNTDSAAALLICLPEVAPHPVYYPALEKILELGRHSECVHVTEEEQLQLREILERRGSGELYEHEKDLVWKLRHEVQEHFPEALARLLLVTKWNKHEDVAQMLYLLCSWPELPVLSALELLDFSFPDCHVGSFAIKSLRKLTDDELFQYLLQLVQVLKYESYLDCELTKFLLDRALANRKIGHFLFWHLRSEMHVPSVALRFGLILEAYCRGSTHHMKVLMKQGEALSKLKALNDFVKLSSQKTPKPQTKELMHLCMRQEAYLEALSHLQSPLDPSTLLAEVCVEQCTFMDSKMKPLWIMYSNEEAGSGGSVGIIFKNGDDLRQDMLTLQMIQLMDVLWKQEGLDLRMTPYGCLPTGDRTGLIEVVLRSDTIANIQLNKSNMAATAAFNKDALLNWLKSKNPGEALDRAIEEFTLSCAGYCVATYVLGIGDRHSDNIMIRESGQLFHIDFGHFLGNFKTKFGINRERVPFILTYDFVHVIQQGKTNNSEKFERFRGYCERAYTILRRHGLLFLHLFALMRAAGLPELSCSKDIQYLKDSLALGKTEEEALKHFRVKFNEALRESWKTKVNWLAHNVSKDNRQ

[10] = test system: SET2; assay: Inhibition of AKT phosphorylation in human SET2 cells assessed as change in phosphorylated Akt level at 10 uM for 30 minutes in absence of PDGF by western blot analysis relative to control; design: scale not given: the % may be the effect or the level left
[11] = test system: Spleen; assay: Effect of PI3K signalling pathway in JAK2V6175 transgenic myelofibrosis C57BL/6 mouse spleen assessed as reduction in AKT phosphorylation at 325 mg/kg, po administered daily for 5 days by flow cytometry analysis; format: functional, organism-based; settings: time 5.0 day; method in brief: as §3
[12] = Drug concentration in JAK2V6175 transgenic myelofibrosis C57BL/6 mouse spleen at 325 mg/kg, po measured after 4 hrs by LC-MS/MS analysis; format: ADME, organism-based; settings: read-out: Ct; method in brief: as §1
[13] = test system: A-375; assay: Antiproliferative activity against human A-375 cells assessed as reduction in cell viability measured after 72 hrs by CellTiter-Fluor cell viability assay; format: functional, cell-based; settings: A-375, 72 h
Method in brief: (§4)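 Cells grown in DMEM or RPMI 1640 with 10% FBS (20% for SET-2), 37 °C, 5% CO₂. About 500–1,000 cells/well seeded and incubated 24 h, then exposed to final concentrations of 0.1–20 μM for 72 h. Viability read by fluorescence (CellTiter-Fluor). IC₅₀ calculated from 3 independent experiments in duplicate wells, reported as mean ± SEM.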

[14] = test system: SET-2; assay: Antiproliferative activity against human SET-2 cells assessed as reduction in cell viability measured after 72 hrs by CellTiter-Fluor cell viability assay; format: functional, cell-based; settings: SET-2, 72 h; method in brief: as §4
[15] = test system: Spleen; assay: Effect of MAPK signalling pathway in JAK2V6175F transgenic myelofibrosis C57BL/6 mouse spleen assessed as reduction in ERK1/2 phosphorylation at 325 mg/kg, po daily for 5 days by flow cytometry analysis; format: functional, organism-based; settings: time 5.0 day; method in brief: as §3
[16] = test system: D54 cell line; assay: Antiproliferative activity against human D54 cells assessed as reduction in cell viability measured after 72 hrs by CellTiter-Fluor cell viability assay; format: functional, cell-based; settings: D54, 72 h; method in brief: as §4
[17] = test system: Mus musculus; assay: Antitumor activity against JAK2V6175 transgenic myelofibrosis C57BL/6 mouse cancer model assessed as reduction in spleen volume at 325 mg/kg, po administered daily for 4 days by magnetic resonance imaging analysis; format: functional, organism-based; settings: time 4.0 day
Method in brief: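 Lethally irradiated C57BL/6 female recipients received 5 million mixed bone marrow cells (Mx1-Cre; JAK2V617F donor with WT, 1:9) and polyI:C twice 2 weeks after transplant. 325 mg/kg by oral gavage daily. Spleen volume by anatomic MRI at 7T after 4 days. Vehicle n=5, treated n=4; mean ± s.d., Welch's t-test.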

[18] = test system: A-375; assay: Inhibition of AKT phosphorylation in human A-375 cells assessed as change in phosphorylated Akt level at 10 uM for 30 minutes in presence of PDGF by western blot analysis relative to control; format: cell-based; design: scale not given: the % may be the effect or the level left; method in brief: as §2
[19] = test system: D54 cell line; assay: Inhibition of ERK phosphorylation in human D-54 cells assessed as change in phosphorylated ERK level at 10 uM for 30 minutes in presence of PDGF by western blot analysis relative to control; format: cell-based; design: scale not given: the % may be the effect or the level left; method in brief: as §2
[20] = Drug metabolism in JAK2V6175 transgenic myelofibrosis C57BL/6 mouse blood at 325 mg/kg, po assessed as metabolite formation measured after 4 hrs by LC-MS/MS analysis; format: ADME, organism-based; settings: in vivo; method in brief: as §1
[21] = test system: Spleen; assay: Effect in JAK2V6175 transgenic myelofibrosis C57BL/6 mouse spleen assessed as reduction in ERK1/2 phosphorylation at 325 mg/kg, po administered daily for 5 days by flow cytometry analysis; settings: time 5.0 day
[22] = Drug concentration in JAK2V6175 transgenic myelofibrosis C57BL/6 mouse blood at 325 mg/kg, po measured after 4 hrs by LC-MS/MS analysis; format: ADME, organism-based; settings: whole blood, read-out: Ct; method in brief: as §1
[23] = Drug concentration in JAK2V6175 transgenic myelofibrosis C57BL/6 mouse bone marrow at 325 mg/kg, po measured after 4 hrs by LC-MS/MS analysis; format: ADME, organism-based; settings: read-out: Ct; method in brief: as §1
[24] = Drug metabolism in JAK2V6175 transgenic myelofibrosis C57BL/6 mouse bone marrow at 325 mg/kg, po assessed as metabolite formation measured after 4 hrs by LC-MS/MS analysis; format: ADME, organism-based; settings: in vivo; method in brief: as §1
[25] = test system: Mus musculus; assay: Antitumor activity against JAK2V6175 transgenic myelofibrosis C57BL/6 mouse cancer model assessed as reduction in spleen weight at 325 mg/kg, po administered daily for 5 days; design: scale not given: the % may be the effect or the level left; settings: time 5 day
[26] = test system: SET2; assay: Inhibition of ERK phosphorylation in human SET2 cells assessed as change in phosphorylated ERK level at 10 uM for 30 minutes in absence of PDGF by western blot analysis relative to control; design: scale not given: the % may be the effect or the level left

O=C(NOCCOCCOCCOCCNc1nc(N2CCOCC2)nc(-n2c(C(F)F)nc3ccccc32)n1)c1ccc(F)c(F)c1Nc1ccc(I)cc1F
Drug metabolism [1]: Metabolite_Detected | IC50 [2]: 0.124 µM | Activity [3]: 85.5% | IC50 [4]: 0.13 µM | IC50 [5]: 2.74 µM | IC50 [6]: 1.54 µM | Activity [7]: 22.5% | inhibition [8]: Active | IC50 [9]: 0.236 µM | Activity [10]: 28.9% | inhibition [11]: Active | concentration at 4 h [12]: 2000 ng/g | IC50 [13]: 10.7 µM | IC50 [14]: 10.7 µM | inhibition [15]: Active | IC50 [16]: 17.3 µM | Activity [17]: Active | Activity [18]: 23.7% | Activity [19]: 66.4% | Drug metabolism [20]: Metabolite_Detected | inhibition [21]: Active | concentration at 4 h [22]: 2000 ng/g | concentration at 4 h [23]: 2000 ng/g | Drug metabolism [24]: Metabolite_Detected | Activity [25]: 35% | Activity [26]: 76.8%

O=C(NOCCOCCOCCOCCN(CCO)c1nc(N2CCOCC2)nc(-n2c(C(F)F)nc3ccccc32)n1)c1ccc(F)c(F)c1Nc1ccc(I)cc1F
Drug metabolism [1]: Metabolite_Detected | Activity [3]: 96% | Activity [7]: 65.3% | inhibition [8]: Active | Activity [10]: 54.8% | inhibition [11]: Active | concentration at 4 h [12]: 2000 ng/g | IC50 [13]: 8.5 µM | IC50 [14]: 7 µM | inhibition [15]: Active | IC50 [16]: 9.9 µM | Activity [17]: Active | Activity [18]: 70.8% | Activity [19]: 87.3% | Drug metabolism [20]: Metabolite_Detected | inhibition [21]: Active | concentration at 4 h [22]: 2000 ng/g | concentration at 4 h [23]: 2000 ng/g | Drug metabolism [24]: Metabolite_Detected | Activity [25]: 53% | Activity [26]: 90%
